NPY2 pot ag: human NPY-Y2 potentiation or agonism, primary screen; actives 0.45% (n = 220,000); activation, % at 3.6 µM; cells expressing NPY-Y2, potentiator/agonist read-out; P49146; in the data active = activation above about 27%;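 also: cells stimulated with NPY near EC25 plus isoproterenol at EC100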
NPY Y1 blocker: NPY-Y1 (human) receptor antagonism; actives 1% (n = 200,000); P25929; HEK293-CNG Y1 cells, membrane potential fluorescence; NPY at EC95, then isoproterenol; inhibition, % at 3.6 µM;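 active = inhibition above the campaign mean inhibition of all tested compounds plus 3 SD, cut at about 20% in these data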
Target sequence (P25929 whole entry, looked up): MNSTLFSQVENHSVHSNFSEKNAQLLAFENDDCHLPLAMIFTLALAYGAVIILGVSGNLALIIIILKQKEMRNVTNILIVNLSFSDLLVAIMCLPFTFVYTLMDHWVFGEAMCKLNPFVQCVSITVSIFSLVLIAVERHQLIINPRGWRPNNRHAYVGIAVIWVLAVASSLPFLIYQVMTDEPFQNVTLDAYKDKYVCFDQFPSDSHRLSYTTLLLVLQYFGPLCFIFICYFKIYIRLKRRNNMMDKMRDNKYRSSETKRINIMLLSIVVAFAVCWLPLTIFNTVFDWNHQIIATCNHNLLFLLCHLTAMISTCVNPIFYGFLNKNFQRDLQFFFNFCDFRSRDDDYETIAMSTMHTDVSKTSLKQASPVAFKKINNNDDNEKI
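Material: HEK293 cells with Y1 receptor plus CNG channel; times: compound incubation 1 h at room temperature, readout 45 min post-stimulation; signal: fluorescence, membrane potential probe; read-out basis: fluorescence ratio normalized to % inhibition between controls; benchmarks: full-block control isoproterenol-only wells, zero-block control NPY plus isoproterenol wells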
NPY Y2 blocker: antagonists of human neuropeptide Y receptor Y2; P49146; NPY-Y2 expressing cells, antagonist mode; inhibition, % at 2.7 µM; actives 0.99% (n = 140,000)
NPY1 pot ag: human NPY-Y1 potentiation or agonism, primary screen. P25929. NPY-Y1 expressing cells, potentiator/agonist activation. activation, % at 3.6 µM. actives 0.37% (n = 220,000). AID 1304; in the data active = activation above about 33%, passing the limit was not always enough;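 also: cells stimulated with NPY at EC10 then isoproterenol at EC100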
NPY-Y1 ant conf: confirmation of human neuropeptide Y receptor Y1 antagonists; inhibition, % at 3.6 µM; HEK293-CNG NPY-Y1, membrane potential fluorescence, cAMP; NPY challenge against isoproterenol-raised cAMP; AID 1254; actives 21% (n = 1,200); shares compounds with NPY Y1 blocker; in the data active = inhibition above about 20%
NPY2 antag ctr: antagonizes human NPY-Y2, counter-screen to NPY-Y1 antagonists; shares compounds with NPY Y1 blocker; HEK293 NPY-Y2 CNG membrane potential fluorescence, antagonism; cells given NPY, then isoproterenol; inhibition, % at 3.6 µM; actives 28% (n = 1,200); AID 1255
Large screens that a line does not name were inactive (follow-up assays come after a bar, where shown). Hits are enriched below; roughly 1.8% of the tested compounds scored in any of these assays. Rule as the data show it, unless noted: active = inhibition above about 17%; inactive = the rest.

COc1cc(NC(=O)CN2CCN(c3ccccc3)CC2)c(C)cc1[N+](=O)[O-]	none
Cc1ccc(C(=O)COC(=O)C(C)N2C(=O)C3C4C=CC(C4)C3C2=O)cc1 (stereo unspecified)	none
CC(NC(=O)c1noc2c1CCCCC2)c1ccccc1 (stereo unspecified)	none
COc1ccc(N2CCN(c3oc(-c4ccco4)nc3C#N)CC2)cc1	NPY Y1 blocker 21.8 | NPY-Y1 ant conf inactive | NPY2 antag ctr inactive
CCOc1cc(N2CCOCC2)c(OCC)cc1NC(=O)CN1C(=O)NC2(CCc3ccccc32)C1=O (stereo unspecified)	none
O=C(Nc1cccnc1)c1sc2cccc(F)c2c1Cl	none (no result: NPY Y2 blocker)
CCCCCCC(=O)Nc1nc(C)c(-c2csc(Nc3ccccc3OC)n2)s1	NPY Y1 blocker 32.1 | NPY-Y1 ant conf inactive | NPY2 antag ctr inactive
Cc1nn(C)c(C(=O)Nc2ccc(Cn3cccn3)cc2)c1[N+](=O)[O-]	NPY Y1 blocker 24.5 | NPY-Y1 ant conf inactive | NPY2 antag ctr inactive
Cc1ccc(-n2cccn2)c(CN2CCC(CO)(CCc3ccccc3)CC2)c1	NPY Y1 blocker 44.6 (no result: NPY Y2 blocker) | NPY-Y1 ant conf inactive | NPY2 antag ctr 19.4
CC(NC(=O)c1cc(COc2c(F)cccc2F)on1)c1cnn(-c2ccccc2)c1 (stereo unspecified)	NPY Y1 blocker 22.0 (no result: NPY Y2 blocker) | NPY-Y1 ant conf inactive | NPY2 antag ctr inactive
CCCC(C)C(=O)Nc1nc(C)c(-c2csc(Nc3ccccc3OC)n2)s1 (stereo unspecified)	NPY Y1 blocker 23.6 | NPY-Y1 ant conf inactive | NPY2 antag ctr inactive
CC(C)CCNc1nc(-c2ccco2)c2c(c1C#N)CCCC2	NPY Y1 blocker 22.2 | NPY-Y1 ant conf inactive | NPY2 antag ctr inactive
Cc1ccc(S(=O)(=O)N2CCN(C(=O)c3cccc(F)c3)CC2)cc1	none
O=C(CN1CCN(Cc2ccccc2)CC1)Nc1ccc(-n2cnnn2)cc1	none (no result: NPY Y2 blocker)
Cc1oc(-c2ccc(Cl)cc2)nc1CN1CCC(C(=O)NCCCN2CCOCC2)CC1	NPY Y1 blocker 23.4 | NPY-Y1 ant conf inactive | NPY2 antag ctr inactive
Nc1nc(-c2cccnc2)nn1C(=O)c1ccc(F)cc1	none (no result: NPY Y2 blocker)
O=C(c1ccc(Br)o1)N(Cc1ccccc1)Cc1ccccc1	NPY Y1 blocker 20.1 | NPY-Y1 ant conf inactive | NPY2 antag ctr inactive
Cc1ccc(S(=O)(=O)Cn2nnnc2C(C(C)C)N2CCSCC2)cc1 (stereo unspecified)	NPY Y1 blocker 21.2 | NPY-Y1 ant conf inactive | NPY2 antag ctr inactive
CCCCN(CCCC)CC(O)COc1ccccc1C(=O)Nc1ccccc1 (stereo unspecified)	NPY Y1 blocker 45.6 (no result: NPY Y2 blocker) | NPY-Y1 ant conf inactive | NPY2 antag ctr 18.2
OC(CNCCc1ccc(C(F)(F)F)cc1)COc1ccc2ccccc2c1 (stereo unspecified)	none
CCOc1ccccc1NC(=O)c1ccccc1-c1nc(-c2ccccc2OC)no1	NPY Y1 blocker 42.5 | NPY-Y1 ant conf 23.5 | NPY2 antag ctr 22.8
S=C(NCc1ccco1)N1CCN(Cc2ccco2)CC1	none
CCN(CC)CCSc1nc2ccccc2c(=S)n1-c1ccccc1	NPY Y1 blocker 57.1 (no result: NPY Y2 blocker) | NPY-Y1 ant conf 20.1 | NPY2 antag ctr 23.7
CCOc1cc(/C=C2\CCC/C(=C\c3cc(Cl)c(O)c(OCC)c3)C2=O)cc(Cl)c1O	NPY Y1 blocker 44.0 | NPY-Y1 ant conf 45.2 | NPY2 antag ctr 44.0
C=COCCn1c(-c2nonc2N)nc2ccccc21	none
COCCCNc1nc(SCc2ccccc2)nc2sc3c(c12)CCC3	NPY Y1 blocker 21.1 | NPY-Y1 ant conf 29.8 | NPY2 antag ctr 46.1
CCN(CC)S(=O)(=O)c1cccc2cccnc12	none
CCSc1nc(C2CC2)cc(-c2cccs2)c1C#N	NPY Y1 blocker 21.8 | NPY-Y1 ant conf inactive | NPY2 antag ctr inactive
CCC(C)(C)n1nnnc1C(c1ccc(C)cc1)N1CCSCC1 (stereo unspecified)	NPY Y1 blocker 24.2 | NPY-Y1 ant conf inactive | NPY2 antag ctr inactive
COC(=O)c1ccc(COC(=O)CNC(=O)c2ccc(-c3ccccc3)cc2)cc1	NPY Y1 blocker 20.8 | NPY-Y1 ant conf inactive | NPY2 antag ctr inactive
